# In ChEMBL document CHEMBL4190213, “Naphthoquinones of Sinningia reitzii and Anti-inflammatory/Antinociceptive Activities of 8-Hydroxydehydrodunnione” (J Nat Prod, 2017):
# The source made the active and inactive calls.
# Legend:
# [1] = test system: Mus musculus; test: Toxicity in Swiss mouse assessed as motor impairment at 5 mg/kg, sc incubated for 15 mins measured for 180 secs by rotarod test; format: organism-based; conditions: in vivo, 0.05 h
# How it was run: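 Male Swiss mice (25−35 g) were preselected for staying at least 60 s on a Rotarod at 22 rpm (one of three trials). Diazepam was given at 5.0 mg/kg s.c. as the positive control. Local intraplantar treatments (15 pg/paw, or 20 μL vehicle of 0.1% Tween 20) were tested 3 h later. The Rotarod task lasted 180 s, n = 6.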
# [2] = test system: Mus musculus; test: Antinociceptive activity in dibutyryl cyclic AMP-induced Swiss mouse model of mechanical hyperalgesia at 15 pg/paw administered as intraplantar injection pretreated for 15 mins followed by dibutyryl cyclic AMP challenge after 3 hrs by Von Frey filament assay; format: functional, organism-based
# How it was run: (§1)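 Male Swiss mice received intraplantar pretreatment, vehicle 20 μL of 0.1% Tween 20. After 15 min the right paw was injected with PGE2 (100 ng/paw), dopamine (3 μg/paw) or dbcAMP (5 μg/paw). The 50% mechanical withdrawal threshold was measured by von Frey filaments, up-and-down method, before injection and 3 h after the stimulus; mean ± SEM, 5−8 animals.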
# [3] = test system: Mus musculus; test: Toxicity in Swiss mouse assessed as motor impairment at 15 pg/paw administered as intraplantar injection incubated for 3 hrs measured for 180 secs by rotarod test; format: organism-based; conditions: in vivo, other
# How it was run: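 Male Swiss mice were preselected for staying at least 60 s on a Rotarod at 22 rpm (one of three trials). They received intraplantar treatment (vehicle 20 μL of 0.1% Tween 20) and were tested on the Rotarod 3 h later for 180 s; mean ± SEM, n = 6.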
# [4] = test system: Mus musculus; test: Antinociceptive activity in carrageenan-induced Swiss mouse model of mechanical hyperalgesia administered as intraplantar injection pretreated for 15 mins followed by carrageenan challenge after 3 hrs by Von Frey filament assay; format: functional, organism-based
# How it was run: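 Male Swiss mice were acclimatized 1 h on a wire mesh platform and given a basal von Frey up-and-down test (six measurements, 50% withdrawal threshold). Intraplantar treatment followed, 5−50 pg into the right paw, vehicle 0.1% Tween 20 in saline, 20 μL. After 15 min, carrageenan 300 μg/paw in 20 μL went into the right hindpaw. The threshold was remeasured at 3 h; mean ± SEM, 5−8 animals.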
# [5] = test system: Mus musculus; test: Antinociceptive activity in dopamine-induced Swiss mouse model of mechanical hyperalgesia at 15 pg/paw administered as intraplantar injection pretreated for 15 mins followed by dopamine challenge after 3 hrs by Von Frey filament assay; format: functional, organism-based; how it was run: as §1
# [6] = test system: Mus musculus; test: Antinociceptive activity in PGE2-induced Swiss mouse model of mechanical hyperalgesia at 15 pg/paw administered as intraplantar injection pretreated for 15 mins followed by PGE2 challenge after 3 hrs by Von Frey filament assay; format: functional, organism-based; how it was run: as §1
# [7] = species on record: Mus musculus; test: Antinociceptive activity in Swiss mouse assessed as increase in thermal-stimulus induced paw withdrawal or licking latency at 15 pg/paw after 3 hrs by hot plate method; format: functional, organism-based
# How it was run: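 Male Swiss mice were preselected for a basal latency of 7−15 s on a 55 °C metal platform. They then received intraplantar treatment (vehicle 20 μL of 0.1% Tween 20) and were re-exposed at 3 h. The end point was paw withdrawal or licking, cutoff 30 s. Data are %MPE = (post − basal)/(cutoff − basal) × 100; mean ± SEM, n = 6.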
# [8] = test system: Mus musculus; test: Antiinflammatory activity in Swiss mouse assessed as inhibition of carrageenan-induced paw edema administered as intraplantar injection pretreated for 1 hr followed by carrageenan challenge measured after 1 to 4 hrs; format: functional, organism-based
# How it was run: (§2)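 Male Swiss mice, 25−35 g, given an intraplantar pretreatment in 0.1% Tween 20 vehicle. The right hind paw then received carrageenan, 300 μg in 50 μL sterile 0.9% saline, given subcutaneously; the contralateral paw received saline only. Paw thickness was read by digital micrometer 1 h before and 1, 2 and 4 h after carrageenan. The result is the thickness difference in μm; mean ± SEM, 5−8 animals.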
# [9] = test system: Mus musculus; test: Antiinflammatory activity in Swiss mouse assessed as inhibition of carrageenan-induced paw edema 30 ng/paw administered as intraplantar injection pretreated for 1 hr followed by carrageenan challenge measured after 1 to 4 hrs; format: functional, organism-based; how it was run: as §2
# [10] = test system: Mus musculus; test: Antinociceptive activity in PGE2-induced Swiss mouse model of mechanical hyperalgesia at 320 ng/paw administered as intraplantar injection pretreated for 15 mins followed by PGE2 challenge after 3 hrs by Von Frey filament assay; format: functional, organism-based; how it was run: as §1
# [11] = test system: Mus musculus; test: Antinociceptive activity in dibutyryl cyclic AMP-induced Swiss mouse model of mechanical hyperalgesia at 320 ng/paw administered as intraplantar injection pretreated for 15 mins followed by dibutyryl cyclic AMP challenge after 3 hrs by Von Frey filament assay; format: functional, organism-based; how it was run: as §1
# [12] = test system: Mus musculus; test: Antinociceptive activity in dopamine-induced Swiss mouse model of mechanical hyperalgesia at 320 ng/paw administered as intraplantar injection pretreated for 15 mins followed by dopamine challenge after 3 hrs by Von Frey filament assay; format: functional, organism-based; how it was run: as §1
structure (smiles),measurement,setting,value
CN1C(=O)CN=C(c2ccccc2)c2cc(Cl)ccc21 [DIAZEPAM],Activity,[1],Toxic
C=C1OC2=C(C(=O)C(=O)c3c(O)cccc32)C1(C)C,Activity,[2],inactive
same,Activity,[3],Non-Toxic
same,Activity,[4],Dose-dependent effect
same,Activity,[5],Active
same,Activity,[6],Active
same,Activity,[7],inactive
same,inhibition,[8],Dose-dependent effect
C[C@@H]1C[C@H]2[C@@H]3CCC4=CC(=O)C=C[C@]4(C)[C@@]3(F)[C@@H](O)C[C@]2(C)[C@@]1(O)C(=O)CO,inhibition,[9],Active
Cc1c(N(C)CS(=O)(=O)O)c(=O)n(-c2ccccc2)n1C,Activity,[10],Active
same,Activity,[11],Active
same,Activity,[12],Active
